# Measured values gathered from unrelated publications.
# Compare with care: the assays were run in different laboratories.
# Target: Bone morphogenetic protein receptor type-1B (BMPR1B, Homo sapiens, UniProt O00238)
SMILES,assay,conditions,remaining binding
CC1CCCN1c1nccc(-c2cnn3ncccc23)n1 (stereo not shown),binding,1 µM,84%
CCN1CCN(Cc2ccc(C(=O)Nc3ccc(C)c(Oc4ccc5c(c4)CC(=O)N5)c3)cc2C(F)(F)F)CC1,"binding, competition with immobilised ligand",1 µM,100%
CN(C)c1ncc(F)c(-c2cnn3ncccc23)n1,binding,1 µM,64%
O=C1CCc2cc(Nc3cc(OC4CCOCC4)c([N+](=O)[O-])cc3Cl)ccc2N1,"cell-free assay, competition with immobilised ligand",1 µM,87%
COc1ncc2cc3ccccc3nc2c1C#N,"cell-free assay, competition with immobilised ligand",5 µM,89%
O=c1nc(-c2ccccn2)sc2ccccc12,"cell-free assay, competition with immobilised ligand",1 µM,75%
O=C(NCCCN1CCOCC1)c1ccc(Nc2ncc(Cl)c(-c3ccc(Cl)s3)n2)cc1,"binding, competition with immobilised ligand",1 µM,56%
CNC(=O)[C@@H]1CC[C@@H](n2c(-c3ccc4cnccc4c3)nc3ccc(C(=O)NCc4cccc(C(N)=O)c4)cc32)C1,"binding, competition with immobilised ligand",1 µM,80%
O=C(c1ccc(Nc2nccc(-c3cc4ccccc4s3)n2)cc1)N1CCC(N2CCCC2)CC1,"binding, competition with immobilised ligand",1 µM,41%
COc1cnc(Nc2cccc(S(N)(=O)=O)c2)nc1N1CCN(c2ccccc2)CC1,"binding, competition with immobilised ligand",1 µM,87%
C[C@@H](c1ccc(-n2cnc3c(N)ncnc32)cc1)N1CCc2nn(C)c(Cc3ccccc3)c2C1=O,"binding, competition with immobilised ligand",0.1 µM,84%
CN(C)c1nccc(-c2cnn3ncccc23)n1,binding,1 µM,76%
O=C(NCC1CCOCC1)c1n[nH]cc1NC(=O)c1c(F)cccc1F,"binding, competition with immobilised ligand",1 µM,90%
c1cnn2ncc(-c3ccnc(N4CCC45COC5)n3)c2c1,binding,1 µM,52%
COCCOc1nc(-c2ccc(Cl)nc2)nc2c1CN(C(=O)c1ncn3ccccc13)CC2,"cell-free assay, competition with immobilised ligand",0.1 µM,100%
CN(c1nccc(-c2cnn3ncccc23)n1)C1CC1,binding,1 µM,76%
C[C@@H]1CN(c2cc(-c3nn(C)c4ccc(OC5(C)CC5)cc34)ncn2)C[C@H](C)O1,"cell-free assay, competition with immobilised ligand",1 µM,77%
N[C@@H]1CCN(c2nccc(-c3cnn4ncccc34)n2)C1,binding,1 µM,94%
CCCCN(CCCC)C(=O)CN1C[C@H](c2cc(OC)c3c(c2)OCO3)[C@@H](C(=O)O)[C@@H]1CC(C)(C)CCC,"cell-free assay, competition with immobilised ligand",1 µM,59%
Cc1cnc(Nc2ccc(C(=O)N3CCC(N4CCCC4)CC3)cc2)nc1-c1cc2ccccc2s1,"binding, competition with immobilised ligand",1 µM,26%
Cc1cnn2ncc(-c3ccnc(N(C)C)n3)c2c1,binding,1 µM,67%
CSc1cccnc1N1CCN(Cc2nc3ccccc3[nH]2)CC1,"cell-free assay, competition with immobilised ligand",1 µM,80%
